# Measured values from ChEMBL document CHEMBL1133845, “N-propargyl-2-alkynylbenzothiazolium aza-enediynes: role of the 2-alkynylbenzothiazolium functionality in DNA cleavage” (Bioorg Med Chem Lett, 2001).
# Experiment: Normalized percent cleavage of DNA from cleavage reactions (20 h) containing 100 μM compound and 50 μM (bp) supercoiled DNA at pH 9.0 in 20 mM TRIS buffer
# In short: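 Supercoiled ΦX174 DNA (50 μM bp) incubated with 100 μM compound in 20 mM TRIS, pH 9, for 20 h at 37 °C. Relaxed circular (Form II) and linear (Form III) DNA resolved on agarose gel and expressed as normalized percent cleavage. Mean ± SD over separate determinations.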
row,DNA cleavage,Structure (SMILES)
1,42%,C#CC[n+]1c(C#Cc2ccc(C)cc2)sc2ccccc21
2,33%,C#CC[n+]1c(C#C[Si](C)(C)C)sc2ccccc21
3,7%,C#CC[n+]1c(C#C[Si](C(C)C)(C(C)C)C(C)C)sc2ccccc21

# Further lines, the compound ahead of its results:
row,Structure (SMILES),DNA cleavage
1,C[n+]1c(C#Cc2ccccc2)sc2ccccc21,48%
2,C(#Cc1nc2ccccc2s1)c1ccccc1,0%
3,C#CC[n+]1c(C#Cc2ccccc2)sc2ccccc21,40%
